Results: ChEMBL document CHEMBL1152892, “Synthesis and biological evaluation of 3,6-disubstituted [1,2,4]triazolo[3,4-b][1,3,4]thiadiazole derivatives as a novel class of potential anti-tumor agents” (Eur J Med Chem, 2009)
Active and inactive are the calls of the source. The calls are words filed in the database; no cut-off is given here.

What was measured:
[1] = biological target: Cyclin-dependent kinase 1/cyclin B1 (Homo sapiens, UniProt P06493); test: Inhibition of CDK1/Cyclin B; type: protein-complex assay
Chain of Cyclin-dependent kinase 1/cyclin B1 (P06493 whole entry): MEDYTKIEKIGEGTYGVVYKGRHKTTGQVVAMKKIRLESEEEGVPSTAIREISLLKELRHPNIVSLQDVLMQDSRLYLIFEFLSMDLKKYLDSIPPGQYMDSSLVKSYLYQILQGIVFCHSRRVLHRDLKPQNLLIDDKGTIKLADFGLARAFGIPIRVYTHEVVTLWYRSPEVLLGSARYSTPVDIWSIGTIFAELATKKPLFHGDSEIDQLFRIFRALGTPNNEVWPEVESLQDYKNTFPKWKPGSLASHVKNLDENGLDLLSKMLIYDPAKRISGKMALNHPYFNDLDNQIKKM
Chain of Cyclin-dependent kinase 1/cyclin B1 (P14635 whole entry, further chain): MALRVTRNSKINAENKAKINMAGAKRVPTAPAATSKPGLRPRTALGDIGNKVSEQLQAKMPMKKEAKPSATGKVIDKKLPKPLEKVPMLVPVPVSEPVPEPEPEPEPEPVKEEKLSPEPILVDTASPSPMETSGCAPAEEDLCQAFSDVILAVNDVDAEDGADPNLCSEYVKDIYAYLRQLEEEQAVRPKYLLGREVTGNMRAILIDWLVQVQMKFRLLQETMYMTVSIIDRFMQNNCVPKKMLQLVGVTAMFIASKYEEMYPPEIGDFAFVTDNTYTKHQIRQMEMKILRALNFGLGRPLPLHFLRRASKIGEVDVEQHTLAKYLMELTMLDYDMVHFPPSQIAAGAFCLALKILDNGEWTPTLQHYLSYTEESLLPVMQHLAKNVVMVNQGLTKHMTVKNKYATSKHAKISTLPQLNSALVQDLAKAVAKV

[2] = biological target: Cyclin-dependent kinase 2 (Homo sapiens, UniProt P24941); test: Inhibition of CDK2/Cyclin A
[3] = Inhibition of CDK4/Cyclin D
MCF7 [4] = test: Antitumor activity against human MCF7 cells assessed as cell growth at 10 uM after 48 hrs by sulforhodamine B assay; type: functional; settings: MCF7, 48 h, read-out: Activity
How it was run: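 NCI primary screen, single concentration 10^-5 M against MCF7, NCI-H460 and SF-268. Cells in RPMI 1640 with 5% FBS and 2 mM L-glutamine, seeded at 5000–40,000 cells/well by cell type, preincubated 24 h at 37 °C. Compound added at time zero, then 48 h incubation (5% CO2, 100% humidity). Growth read by sulforhodamine B optical density, reported as growth percentage.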

RPMI8266 = test: Cytotoxicity against human […] cells after 48 hrs by sulforhodamine B assay; type: functional
How it was run: (§1)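 NCI human tumor panel. Cells in RPMI 1640 with 5% FBS and 2 mM L-glutamine, 5000–40,000 cells/well by growth characteristics, 24 h preincubation at 37 °C. Compound added at time zero at five 10-fold dilutions, top concentration agent-dependent. Incubated 48 h (5% CO2, 100% humidity), then sulforhodamine B stain and plate-reader OD. GI50 and TGI are the concentrations giving 50% and total growth inhibition, in µM.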

SR = test: Cytotoxicity against human SR cells after 48 hrs by sulforhodamine B assay; type: functional; how it was run: as §1
HOP-62 = test: Cytotoxicity against human HOP62 cells after 48 hrs by sulforhodamine B assay; type: functional; how it was run: as §1
HOP-92 = test: Cytotoxicity against human HOP92 cells after 48 hrs by sulforhodamine B assay; type: functional; settings: for GI50: HOP-92, 48 h; how it was run: as §1
NCI-H322M = test: Cytotoxicity against human NCI-H322M cells after 48 hrs by sulforhodamine B assay; type: functional; how it was run: as §1
HCC 2998 = test: Cytotoxicity against human HCC2998 cells after 48 hrs by sulforhodamine B assay; type: functional; how it was run: as §1
HCT-15 = test: Cytotoxicity against human HCT15 cells after 48 hrs by sulforhodamine B assay; type: functional; how it was run: as §1
KM12 = test: Cytotoxicity against human KM12 cells after 48 hrs by sulforhodamine B assay; type: functional; settings: for GI50: KM12, 48 h; how it was run: as §1
SF-268 = test: Cytotoxicity against human SF268 cells after 48 hrs by sulforhodamine B assay; type: functional; how it was run: as §1
SF-539 = test: Cytotoxicity against human SF539 cells after 48 hrs by sulforhodamine B assay; type: functional; how it was run: as §1
SNB-75 = test: Cytotoxicity against human SNB75 cells after 48 hrs by sulforhodamine B assay; type: functional; how it was run: as §1
LOX IMVI = test: Cytotoxicity against human LOXIMVI cells after 48 hrs by sulforhodamine B assay; type: functional; how it was run: as §1
UACC-62 = test: Cytotoxicity against human UACC62 cells after 48 hrs by sulforhodamine B assay; type: functional; how it was run: as §1
OVCAR-3 = test: Cytotoxicity against human OVCAR-3 cells after 48 hrs by sulforhodamine B assay; type: functional; how it was run: as §1
A498 = test: Cytotoxicity against human A498 cells after 48 hrs by sulforhodamine B assay; type: functional; how it was run: as §1
ACHN = test: Cytotoxicity against human ACHN cells after 48 hrs by sulforhodamine B assay; type: functional; how it was run: as §1
CAKI-1 = test: Cytotoxicity against human Caki1 cells after 48 hrs by sulforhodamine B assay; type: functional; how it was run: as §1
TK-10 = test: Cytotoxicity against human TK10 cells after 48 hrs by sulforhodamine B assay; type: functional; how it was run: as §1
MCF7 [5] = test: Cytotoxicity against human MCF7 cells after 48 hrs by sulforhodamine B assay; type: functional; how it was run: as §1
[6] = (§2) Cytotoxicity against human Hs 578T cells after 48 hrs by sulforhodamine B assay; type: functional; how it was run: as §1
BT-549 = test: Cytotoxicity against human BT549 cells after 48 hrs by sulforhodamine B assay; type: functional; settings: for GI50: BT-549, 48 h; how it was run: as §1
HCT-116 [7] = test: Antitumor activity against human HCT116 cells xenografted in nude mouse; type: functional, cell-based
CCRF-CEM = test: Cytotoxicity against human CCRF-CEM cells after 48 hrs by sulforhodamine B assay; type: functional; how it was run: as §1
NCI-H226 = test: Cytotoxicity against human NCI-H226 cells after 48 hrs by sulforhodamine B assay; type: functional; settings: for GI50: NCI-H226, 48 h; how it was run: as §1
HCT-116 [8] = test: Cytotoxicity against human HCT116 cells after 48 hrs by sulforhodamine B assay; type: functional; settings: HCT-116, 48 h; how it was run: as §1
OVCAR-4 = test: Cytotoxicity against human OVCAR4 cells after 48 hrs by sulforhodamine B assay; type: functional; how it was run: as §1
Hs-578T = test: as §2; type: functional; how it was run: as §1

Cc1nnc2sc(SSc3nn4c(C)nnc4s3)nn12
IC50 [1]: 6.8 µM
IC50 [2]: 23 µM
IC50 [3]: 11 µM

CCSc1nn2c(Cc3ccccc3)nnc2s1
IC50 [1]: > 120 µM
IC50 [2]: 24 µM
IC50 [3]: > 48 µM

NNc1nn2c(COc3ccc(Cl)cc3)nnc2s1
IC50 [1]: 28 µM
IC50 [2]: 15 µM
IC50 [3]: > 120 µM

Nc1nc(O)c(Cc2nn3c(COc4ccc(Cl)cc4)nnc3s2)s1
IC50 [1]: 0.91 µM
IC50 [2]: 0.18 µM
IC50 [3]: 3 µM
growth at 10 µM (MCF7 [4]): 0%
pGI50 (RPMI8266): inactive
GI50 (SR): 49 µM
pGI50 (HOP-62): inactive
GI50 (HOP-92): 97.7 µM
GI50 (NCI-H322M): 11.2 µM
pGI50 (HCC 2998): inactive
GI50 (HCT-15; HCT-15, 48 h): 0.741 µM
GI50 (KM12): 7.41 µM
pGI50 (SF-268): inactive
GI50 (SF-539; SF-539, 48 h): 39.8 µM
pGI50 (SNB-75): inactive
GI50 (LOX IMVI): 3.63 µM
GI50 (UACC-62; UACC-62, 48 h): 31.6 µM
pGI50 (OVCAR-3): inactive
GI50 (A498; A498, 48 h): 0.0537 µM
GI50 (ACHN): 35.5 µM
pGI50 (CAKI-1): inactive
GI50 (TK-10; TK-10, 48 h): 45.7 µM
GI50 (MCF7 [5]; MCF7, 48 h): > 100 µM
GI50 [6]: 31.6 µM
pGI50 (BT-549): inactive
Activity (HCT-116 [7]): Active

Cc1nnc2sc(Cc3sc(N)nc3O)nn12
IC50 [1]: 12 µM
IC50 [2]: 0.25 µM
IC50 [3]: 12 µM
growth at 10 µM (MCF7 [4]): 130%
pGI50 (CCRF-CEM): inactive
pGI50 (SR): inactive
pGI50 (HOP-62): inactive
pGI50 (HOP-92): inactive
GI50 (NCI-H226): 77.6 µM
GI50 (NCI-H322M): 87.1 µM
pGI50 (HCC 2998): inactive
GI50 (HCT-116 [8]): 83.2 µM
pGI50 (HCT-15): inactive
GI50 (KM12): 97.7 µM
pGI50 (SF-268): inactive
pGI50 (SF-539): inactive
pGI50 (SNB-75): inactive
pGI50 (LOX IMVI): inactive
pGI50 (UACC-62): inactive
pGI50 (OVCAR-3): inactive
pGI50 (OVCAR-4): inactive
pGI50 (A498): inactive
pGI50 (ACHN): inactive
GI50 (CAKI-1; CAKI-1, 48 h): 63.1 µM
pGI50 (TK-10): inactive
pGI50 (MCF7 [5]): inactive
pGI50 (Hs-578T): inactive
pGI50 (BT-549): inactive

Sc1nn2c(Cc3ccccc3)nnc2s1
IC50 [1]: 25 µM
IC50 [2]: 23 µM
IC50 [3]: 37 µM

c1ccc(CSc2nn3c(Cc4ccccc4)nnc3s2)cc1
IC50 [1]: 25 µM
IC50 [2]: > 28 µM
IC50 [3]: 18 µM

c1ccc(Cc2nnc3sc(SSc4nn5c(Cc6ccccc6)nnc5s4)nn23)cc1
IC50 [1]: 5.3 µM
IC50 [2]: 15 µM
IC50 [3]: 25 µM

Nc1ccc(-c2nn3c(Cc4ccccc4)nnc3s2)cc1
IC50 [1]: > 120 µM
IC50 [2]: > 28 µM
IC50 [3]: 14 µM

CCSc1nn2c(C)nnc2s1
IC50 [1]: > 120 µM
IC50 [2]: 11 µM
IC50 [3]: 14 µM

NNc1nn2c(Cc3ccccc3)nnc2s1
IC50 [1]: > 120 µM
IC50 [2]: > 28 µM
IC50 [3]: > 48 µM

Cc1nnc2sc(SCc3ccccc3)nn12
IC50 [1]: > 48 µM
IC50 [2]: 16 µM
IC50 [3]: > 120 µM

CCSc1nn2c(COc3ccc(Cl)cc3)nnc2s1
IC50 [1]: > 48 µM
IC50 [2]: 24 µM
IC50 [3]: > 120 µM

Cc1nnc2sc(-c3ccc(N)cc3)nn12
IC50 [1]: > 120 µM
IC50 [2]: 0.57 µM
IC50 [3]: > 120 µM
growth at 10 µM (MCF7 [4]): 119%
pGI50 (CCRF-CEM): inactive
pGI50 (RPMI8266): inactive
pGI50 (SR): inactive
GI50 (HOP-62; HOP-62, 48 h): 87.1 µM
pGI50 (NCI-H226): inactive
pGI50 (NCI-H322M): inactive
pGI50 (HCC 2998): inactive
pGI50 (HCT-15): inactive
GI50 (KM12): > 100 µM
pGI50 (SF-268): inactive
pGI50 (SF-539): inactive
GI50 (SNB-75; SNB-75, 48 h): 21.4 µM
pGI50 (LOX IMVI): inactive
pGI50 (UACC-62): inactive
pGI50 (OVCAR-3): inactive
pGI50 (OVCAR-4): inactive
pGI50 (A498): inactive
pGI50 (ACHN): inactive
pGI50 (CAKI-1): inactive
pGI50 (MCF7 [5]): inactive
GI50 [6]: 89.1 µM
GI50 (BT-549): > 100 µM

Sc1nn2c(COc3ccc(Cl)cc3)nnc2s1
IC50 [1]: 0.9 µM
IC50 [2]: 0.4 µM
growth at 10 µM (MCF7 [4]): 0%
GI50 (CCRF-CEM): 97.7 µM
pGI50 (RPMI8266): inactive
GI50 (SR): 95.5 µM
pGI50 (HOP-62): inactive
GI50 (HOP-92): 79.4 µM
GI50 (NCI-H226): 89.1 µM
pGI50 (NCI-H322M): inactive
pGI50 (HCC 2998): inactive
GI50 (HCT-116 [8]): > 100 µM
pGI50 (KM12): inactive
pGI50 (SF-268): inactive
pGI50 (SF-539): inactive
pGI50 (SNB-75): inactive
pGI50 (LOX IMVI): inactive
pGI50 (UACC-62): inactive
GI50 (OVCAR-3; OVCAR-3, 48 h): 81.3 µM
pGI50 (OVCAR-4): inactive
pGI50 (A498): inactive
pGI50 (ACHN): inactive
pGI50 (CAKI-1): inactive
pGI50 (TK-10): inactive
pGI50 (MCF7 [5]): inactive
GI50 [6]: 87.1 µM
GI50 (BT-549): 79.4 µM

S=c1[nH]c(=S)c2c(Cc3nn4c(Cc5ccccc5)nnc4s3)n[nH]c2[nH]1
IC50 [1]: 14 µM
IC50 [2]: 24 µM
IC50 [3]: > 48 µM

Clc1ccc(OCc2nnc3sc(SCc4ccccc4)nn23)cc1
IC50 [1]: > 120 µM
IC50 [2]: > 28 µM
IC50 [3]: 37 µM

Nc1nc(O)c(Cc2nn3c(Cc4ccccc4)nnc3s2)s1
IC50 [1]: > 120 µM
IC50 [2]: 14 µM
IC50 [3]: > 48 µM

S=c1[nH]c(=S)c2c(Cc3nn4c(COc5ccc(Cl)cc5)nnc4s3)n[nH]c2[nH]1
IC50 [1]: 29 µM
IC50 [2]: 37 µM
IC50 [3]: > 48 µM

Cc1nnc2sc(Cc3n[nH]c4[nH]c(=S)[nH]c(=S)c34)nn12
IC50 [1]: > 48 µM
IC50 [2]: 24 µM
IC50 [3]: 10 µM

Cc1nnc2sc(NN)nn12
IC50 [1]: 22 µM
IC50 [2]: 11 µM
IC50 [3]: > 120 µM

Cc1nnc2sc(S)nn12
IC50 [1]: 19 µM
IC50 [2]: 6.8 µM
IC50 [3]: 23 µM
